Source: the array DNA melting data of Ke et al. (doi:10.1101/2024.01.08.574731)

Experiments:
[1] = folding enthalpy; higher = less favourable; fluorescence melt of hairpins on a sequencing array, two-state fit; conditions: sodium 0.088 M
How it was run: (§1)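 Two-state fits, bootstrapped, provided melting temperature and folding enthalpy from Cy3 fluorescence normalised to pre-quench Cy3 and to control constructs. Library hairpins with annealed Cy3 and quencher oligos were imaged on a sequenced MiSeq flow cell in 50 mM Na-HEPES pH 8.0, 25 mM NaCl, at 2.5 °C intervals up to 60 °C. Four replicates were combined with inverse-variance weighting. A 9.35 °C upward shift was applied to fitted temperatures to match UV melts.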

[2] = melting temperature; fluorescence melt of hairpins on a sequencing array, two-state fit, raised by 9.35 °C to match UV melts; conditions: sodium 0.088 M
How it was run: as §1

| Sequence | folding enthalpy [1] [kcal/mol] | Tm [2] [°C] |
| --- | --- | --- |
| GCGGTTGGAAACAACTGC ((.((((....)))).)) | -46.5 | 55.6 |
| GCGGTTTCCGC ((((...)))) | -29.4 | 60.5 |
| GCGGTTTCGAAAGAACGC (((..(((....)))))) | -26.5 | 44.8 |
| GCGTAAACACGC ((((....)))) | -19.5 | 50.4 |
| GCGTAAATACGC ((((....)))) | -25.4 | 50 |
| GCGTAACCGAAAGGTCGC (((..(((....)))))) | -34.2 | 53 |
| GCGTAACGAAAGTTCCGC (((.(((....))).))) | -33.4 | 52.7 |
| GCGTAAGCACGC ((((....)))) | -9.59 | 59.6 |
| GCGTACACGAAAGTGCGC (((..(((....)))))) | -26.4 | 52.8 |
| GCGTACCGAAAGGTCCGC (((.(((....))).))) | -49.9 | 58.2 |
| GCGTACGAAAGTACTCGC ((((((....)))..))) | -15.6 | 46.5 |
| GCGTACGAAAGTAGACGC ((((((....)))..))) | -25.3 | 51.8 |
| GCGTACGAAAGTAGGCGC ((((((....)))..))) | -30 | 56 |
| GCGTACGAAAGTAGTCGC ((((((....)))..))) | -25.1 | 45.3 |
| GCGTACGAAAGTATTCGC ((((((....)))..))) | -25.5 | 40.7 |
| GCGTACGCACGC ((((....)))) | -17.1 | 56.9 |
| GCGTACGGAAACGTATGC ((.((((....)))).)) | -40.1 | 55.9 |
| GCGTACTACGC ((((...)))) | -24.6 | 55.2 |
| GCGTAGAAACGC ((((....)))) | -18.6 | 48 |
| GCGTAGCAACGC ((((....)))) | -9.68 | 61.4 |
| GCGTAGCGAAAGCACCGC (((..((....))..))) | -10.6 | 47.8 |
| GCGTAGCGAAAGCGGCGC (((..((....))..))) | -22.4 | 69.1 |
| GCGTAGCGAAAGCTAGGC ((.((((....)))).)) | -20.9 | 59.6 |
| GCGTAGCGAAAGCTCTGC ((..(((....)))..)) | -7.19 | 43.8 |
| GCGTAGCGAAAGCTGAGC ((..(((....)))..)) | -16 | 54.4 |

| Sequence | folding enthalpy [1] [kcal/mol] | Tm [2] [°C] |
| --- | --- | --- |
| GCGTAGCGAAAGCTTAGC ((..(((....)))..)) | -14.6 | 51.5 |
| GCGTAGGCACGC ((((....)))) | -14.1 | 60.8 |
| GCGTAGTCGAAAGACCGC (((..(((....)))))) | -28.9 | 52 |
| GCGTATCGAAAGATTCGC (((.(((....))).))) | -42.7 | 53.9 |
| GCGTATCGACGC ((((....)))) | -18.9 | 52.6 |
| GCGTATCTACGC ((((....)))) | -24.4 | 56.9 |
| GCGTATGCACGC ((((....)))) | -13.3 | 54.3 |
| GCGTATGGAAACATACGC (((((((....))))))) | -37.7 | 68.2 |
| GCGTATTTACGC ((((....)))) | -26.7 | 54.5 |
| GCGTCAAAACGC ((((....)))) | -21.2 | 51.6 |
| GCGTCACCGAAAGGTCGC (((..(((....)))))) | -25.2 | 51.2 |
| GCGTCACTACGC ((((....)))) | -25.3 | 52.8 |
| GCGTCAGACGC ((((...)))) | -22.7 | 52.3 |
| GCGTCAGGAAACCAACGC ((((..(....)..)))) | -25.1 | 40.3 |
| GCGTCAGGAAACTAACGC ((((.((....)).)))) | -28.1 | 44.7 |
| GCGTCATAACGC ((((....)))) | -23.4 | 53.3 |
| GCGTCATTACGC ((((....)))) | -22.9 | 55 |
| GCGTCCAACGC ((((...)))) | -19.9 | 53.6 |
| GCGTCCCAACGC ((((....)))) | -23.5 | 55.1 |
| GCGTCCCGAAAGGGCCGC (((.(((....))).))) | -23.7 | 64.8 |
| GCGTCCGAAAGGAAACGC ((((((....)))..))) | -34.1 | 54.4 |
| GCGTCCGAAAGGAAGCGC ((((((....)))..))) | -29.7 | 67.4 |
| GCGTCCGAAAGGACACGC ((((((....)))..))) | -14.6 | 60 |
| GCGTCCGAAAGGACCGC ((((((....))).))) | -19.6 | 66.7 |
| GCGTCCGAAAGGAGACGC ((((((....)))..))) | -31.4 | 57.6 |

| Sequence | folding enthalpy [1] [kcal/mol] | Tm [2] [°C] |
| --- | --- | --- |
| GCGTCCGAAAGGAGCCGC ((((((....)))..))) | -16.9 | 50.1 |
| GCGTCCGGAAACGGATGC ((.((((....)))).)) | -37.3 | 65.1 |
| GCGTCGAACGC ((((...)))) | -18.2 | 50.3 |
| GCGTCGCGAAAGCCCCGC (((..((....))..))) | -19.7 | 43.6 |
| GCGTCGCGAAAGCCTCGC (((..((....))..))) | -21.7 | 50.8 |
| GCGTCGCGAAAGCGGTGC ((..(((....)))..)) | -18.1 | 58.9 |
| GCGTCGCGAAAGCGTGGC ((..(((....)))..)) | -14.9 | 49.8 |
| GCGTCGCGAAAGCTAGGC ((.(.((....)).).)) | -20.9 | 36.8 |
| GCGTCGCGAAAGCTATGC ((.(.((....)).).)) | -20.1 | 45 |
| GCGTCGGGAAACCGACAC (.(((((....))))).) | -11.2 | 48.1 |
| GCGTCGGGAAACTGGCGC (((.(.(....).).))) | -37.1 | 53.2 |
| GCGTCGTCGAAAGACCGC (((..(((....)))))) | -19.3 | 50.3 |
| GCGTCTAGACGC ((((....)))) | -31 | 58.6 |
| GCGTCTCGAAAGAGTCGC (((.(((....))).))) | -38.1 | 58.1 |
| GCGTCTCTACGC ((((....)))) | -24.4 | 52.9 |
| GCGTCTGCACGC ((((....)))) | -17.6 | 52.5 |
| GCGTCTGGAAACAGGTGC ((..(((....)))..)) | -28.3 | 41.8 |
| GCGTCTTACGC ((((...)))) | -21.1 | 62.5 |
| GCGTCTTGACGC ((((....)))) | -34.4 | 69.1 |
| GCGTGAACACGC ((((....)))) | -20.9 | 68 |
| GCGTGACGAAAGTCCCGC (((.(((....))).))) | -21.9 | 59.8 |
| GCGTGACGAAAGTCCGC (((.(((....)))))) | -32.2 | 65 |
| GCGTGAGAACGC ((((....)))) | -18.9 | 64.2 |
| GCGTGAGCACGC ((((....)))) | -12.7 | 62.6 |
| GCGTGATAACGC ((((....)))) | -26.9 | 69.3 |

| Sequence | folding enthalpy [1] [kcal/mol] | Tm [2] [°C] |
| --- | --- | --- |
| GCGTGATCACGC ((((....)))) | -35.6 | 59.1 |
| GCGTGATTACGC ((((....)))) | -22.2 | 52.5 |
| GCGTGCCACGC ((((...)))) | -21.3 | 57.9 |
| GCGTGCCCGAAAGGGCGC (((..(((....)))))) | -7.85 | 55.5 |
| GCGTGCCGAAAGGCCCGC (((.(((....))).))) | -21.6 | 68.9 |
| GCGTGCCGACGC ((((....)))) | -19.3 | 60.1 |
| GCGTGCGAAAGCAAACGC ((((((....)))..))) | -29.6 | 60.2 |
| GCGTGCGAAAGCATCGC ((((((....))).))) | -30.9 | 67.2 |
| GCGTGGAGACGC ((((....)))) | -18.2 | 55.6 |
| GCGTGGCGAAAGCAGCGC (((..((....))..))) | -33.8 | 67.9 |
| GCGTGGCGAAAGCCCAGC ((..(((....)))..)) | -18.3 | 56.2 |
| GCGTGGCGAAAGCCGAGC ((..(((....)))..)) | -25.8 | 66.4 |
| GCGTGGCGAAAGCCGTGC ((..(((....)))..)) | -19.2 | 57.4 |
| GCGTGGCGAAAGCGATGC ((.(.((....)).).)) | -25.3 | 55.7 |
| GCGTGGGCGAAAGCCCGC (((..(((....)))))) | -9.77 | 57.7 |
| GCGTGGGGAAACCCACAC (.(((((....))))).) | -11.6 | 46.9 |
| GCGTGGGGAAACCCGTGC ((..(((....)))..)) | -26.1 | 46.2 |
| GCGTGGGGAAACCTACGC ((((.((....)).)))) | -41.3 | 58.7 |
| GCGTGGGGAAACTCACGC (((((.(....).))))) | -42.9 | 61.4 |
| GCGTGGGTACGC ((((....)))) | -23.9 | 53.9 |
| GCGTGTACACGC ((((....)))) | -28.5 | 67.6 |
| GCGTGTCACGC ((((...)))) | -31.1 | 57.7 |
